The source of these data is ChEMBL document CHEMBL1124392, “Potential antitumor agents. 57. 2-Phenylquinoline-8-carboxamides as "minimal" DNA-intercalating antitumor agents with in vivo solid tumor activity” (J Med Chem, 1989).

Molecules are shown by their SMILES. Calls of active or inactive are those of the source. The rule behind the calls is not given here.

Series [1] deals with Nucleic Acid. In words: Binding constant to poly[d(A-T)] by ethidium bromide displacement. The format is nucleic-acid assay.
The subject of series [2] is Nucleic Acid. In words: Binding constant to poly[d(G-C)] by ethidium bromide displacement. The series is classed as nucleic-acid assay.
The subject of series [3] is L1210. Description: Concentration to inhibit growth of murine leukemia cells in culture by 50%. The note with it: Mus musculus. The format is functional, cell-based. A digest of the protocol:
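Murine L1210 leukemia cells were grown in culture with drug for 40 h. IC50 is the drug concentration, in nM, that inhibits growth by 50%.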

Series [4] relates to Lewis lung carcinoma cell line. Description: Percentage increase in lifespan of mice treated at 100 mg/kg/day on days 5, 9, 13 after intravenous up to the toxic dose levels tested. The format is functional, organism-based. The note with it: Mus musculus. A digest of the protocol:
(§1)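 Mice were inoculated intravenously with 10^6 Lewis lung carcinoma cells. Drug was given ip in 30% v/v ethanol/water on days 5, 9 and 13. ILS is the percentage increase in lifespan at the optimal dose, with six animals per group.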

In series [5] the test system is P388. In words: Percentage increase in lifespan of mice treated at 100 mg/kg/day on days 1, 5, 9 after intravenous inoculation of P388 leukemia cells. The format is functional, Mus musculus. The conditions noted are these: for ILS at 100 mg/kg/day: Mus musculus, P388.
A short description of series [6]: pKa determined in aqueous solutions spectrophotometrically.
The test system of series [7] is Lewis lung carcinoma cell line. Description: Percentage increase in lifespan of mice treated at 65 mg/kg/day on days 5, 9, 13 after intravenous inoculation of lewis lung carcinoma cells. The format is functional, Mus musculus. A digest of the protocol: (§2)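 Mice were given 10^6 Lewis lung carcinoma cells intravenously. Drug was dosed intraperitoneally on days 5, 9 and 13 as a solution in 0.1 mL of 30% v/v ethanol/water, with groups of six animals. Read-out was the percentage increase in lifespan of treated tumor-bearing mice.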

In series [8] the test system is Lewis lung carcinoma cell line. In words: Percentage increase in lifespan of mice treated at 100 mg/kg/day on days 5, 9, 13 after intravenous inoculation of lewis lung carcinoma cells. The format is functional, Mus musculus. In outline:
as §2

Series [9] relates to P388. Description: Percentage increase in lifespan of mice treated at 100 mg/kg/day on days 1, 5, 9 after intraperitoneal inoculation of P388 leukemia cells.
Series [10] concerns Lewis lung carcinoma cell line. In words: Percentage increase in lifespan of mice treated at 150 mg/kg/day on days 5, 9, 13 after intravenous inoculation of lewis lung carcinoma cells. The format is functional, Mus musculus. A digest of the protocol:
as §2

Series [11] deals with Lewis lung carcinoma cell line. Description: Percentage increase in lifespan of mice treated at 65 mg/kg/day on days 5, 9, 13 after intravenous up to the toxic dose levels tested. The series is classed as functional, organism-based. The note with it: Mus musculus. In outline:
as §1

For series [12], the system named is P388. In words: Percentage increase in lifespan of mice treated at 65 mg/kg/day on days 1, 5, 9 after intraperitoneal inoculation of P388 leukemia cells.
The test system of series [13] is P388. Description: Percentage increase in lifespan of mice treated at 45 mg/kg/day on days 1, 5, 9 after intraperitoneal up to the toxic dose levels tested. The note with it: Mus musculus.
Series [14] has as its system P388. Description: Percentage increase in lifespan of mice treated at 65 mg/kg/day on days 1, 5, 9 after […] up to the toxic dose levels tested. The format is functional, organism-based. The conditions noted are these: Mus musculus. A digest of the protocol: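 Mice were inoculated intraperitoneally with 10^6 P388 leukemia cells. Drug was given ip in 30% v/v ethanol/water on days 1, 5 and 9. ILS is the percentage increase in lifespan of treated over untreated tumor-bearing animals at the optimal dose, with six animals per group. Values above 20% count as significant, and long-term survivors were scored at 50 days.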

The test system of series [15] is P388. Description: Percentage increase in lifespan of mice treated at 65 mg/kg/day on days 1, 5, 9 after intraperitoneal up to the toxic dose levels tested. The conditions noted are these: Mus musculus.
Series [16] deals with Nucleic Acid. Description: Binding constant for poly[d(A-T)] by ethidium bromide displacement. The format is nucleic-acid assay.
The test system of series [17] is Nucleic Acid. In words: Binding constant for poly[d(G-C)] by ethidium bromide displacement. The format is nucleic-acid assay.
The subject of series [18] is P388. In words: Percentage increase in lifespan of mice treated at 150 mg/kg/day on days 1, 5, 9 after intraperitoneal up to the toxic dose levels tested. The note with it: Mus musculus.
The subject of series [19] is P388. Description: Percentage increase in lifespan of mice treated at 225 mg/kg/day on days 1, 5, 9 after intraperitoneal inoculation of P388 leukemia cells.
Series [20] concerns P388. In words: Percentage increase in lifespan of mice treated at 100 mg/kg/day on days 1, 5, 9 after intraperitoneal up to the toxic dose levels tested. The note with it: Mus musculus.

For `COc1ccc(-c2ccc3cccc(C(=O)NCCN(C)C)c3n2)cc1`, the Log K in series [1] was 6.4; in [2], 6.27. In addition, it took 1290 nM to reach half-maximal inhibition in [3] (IC50). Besides, the ILS entry in series [4] is “inactive”. The same compound registered an ILS in series [5] of 42. This compound returned a pKa in series [6] of 3.28.
For `CN(C)CCNC(=O)c1cccc2ccc(-c3ccncc3)nc12`, the Log K in [1] worked out at 5.82; in series [2], 6.32. In series [3], half-maximal inhibition (IC50) was put at 170 nM. Further, in [7], the ILS is given as 191.
Consider `CN(C)CCNC(=O)c1cccc2ccc(-c3ccccn3)nc12`, for which the Log K is 5.82 in series [1] and 5.85 in series [2]. The IC50 in [3] was found to be 1640 nM. The results for the ILS in [8] and in [5] were 84 and 73, respectively.
On to `CN(C)CCNC(=O)c1cccc2ccc(-c3ccc(F)cc3)nc12`, for which the Log K in series [1] amounted to 6.74; in series [2] it was 6.66. This compound returned an IC50 in series [3] of 730 nM. Further, the ILS result in series [4] is “inactive”. Moreover, in series [9], the ILS is reported as 24.
`CN(C)CCNC(=O)c1cccc2ccc(-c3ccc(N)cc3)nc12`: the values for the Log K in series [1] and in [2] were 6.42 and 6.96, respectively. Also, inhibition in series [3] was half-maximal at 200 nM (IC50). For the same compound, the figures for the ILS in [10] and in series [9] were 59 and 28, respectively.
On to `CN(C)CCCNC(=O)c1cccc2ccc(-c3ccccc3)nc12`, for which the Log K worked out at 5.9 in series [1] and 5.62 in series [2]. The compound also returned a 50% inhibitory concentration (IC50) in [3] of 1140 nM. The ILS result in series [4] is “inactive”. The ILS at 100 mg/kg/day in series [5] stood at 71%.
On to `CN(C)CCNC(=O)c1cccc2ccc(-c3cccc(Cl)c3)nc12`, for which the Log K came out at 6.05 in series [1] and 6.47 in series [2]. The compound further had an IC50 in series [3] of 1200 nM. The ILS entry in series [11] was “inactive”. For the same compound, the ILS in series [12] amounted to 40.
In the case of `CN(C)CCNC(=O)c1cccc2ccc(-c3ccc(Cl)cc3)nc12`, the results for the Log K in series [1] and in [2] were 6.08 and 5.99, respectively. The IC50 in [3] is 1170 nM. Moreover, the results for the ILS in series [7] and in series [9] were 45 and 52, respectively. Also, in series [6], the pKa came out at 2.42.
With `CN(C)CCNC(=O)c1cccc2ccc(-c3ccc(NS(C)(=O)=O)cc3)nc12`, the figures for the Log K in [1] and in [2] were 6.04 and 6.22, respectively. In [3], this compound registered an IC50 of 1330 nM. In addition, the ILS result in series [13] is “inactive”.
As to `CN(C)CCNC(=O)c1cccc2ccc(-c3cccnc3)nc12`, the figures for the Log K in series [1] and in series [2] were 5.81 and 6.09, respectively. Half-maximal inhibition in series [3] (IC50) was put at 840 nM. Also, the ILS in [8] stood at 55; in series [9] it was 58.
On to `CN(C)CCNC(=O)c1cccc2ccc(-c3ccccc3Cl)nc12`, for which the Log K in [1] was 5.32; in series [2], 5.12. This compound registered a concentration for half-maximal inhibition (IC50) in [3] of 8100 nM. Further, the ILS result in series [14] was “inactive”.
With `O=C(NCCN1CCOCC1)c1cccc2ccc(-c3ccccc3)nc12`, the values for the Log K in [1] and in series [2] were 6.12 and 5.61, respectively. The compound further registered an IC50 in series [3] of 44 nM. Also, in series [15], the ILS entry is “inactive”.
`O=C(NCCNCCO)c1cccc2ccc(-c3ccccc3)nc12`: the Log K in series [1] came out at 6.22; in series [2] it was 6.31. The compound further showed an IC50 in series [3] of 36 nM. Besides, the ILS entry in series [11] and in series [15] was “inactive” each time.
On to `CC(=O)Nc1ccc(-c2ccc3cccc(C(=O)NCCN(C)C)c3n2)cc1`, for which the values for the Log K in [16] and in series [17] were 6.49 and 7.07, respectively. The compound further had an IC50 in [3] of 600 nM. Also, the ILS entry in [14] is “inactive”.
As to `CN(C)CCNC(=O)c1cccc2ccc(-c3ccc(Br)cc3)nc12`, the values for the Log K in [1] and in series [2] were 6.63 and 6.68, respectively. This compound showed an IC50 in series [3] of 600 nM. Moreover, the ILS entry in series [4] is “inactive”. In addition, the ILS in series [9] was found to be 72.
For `CN(C)CCNC(=O)c1cccc2ccc(-c3ccc4ccccc4c3)nc12`, the figures for the Log K in series [1] and in series [2] were 7 and 7.35, respectively. The IC50 in series [3] stood at 860 nM. Also, the ILS result in series [18] was “inactive”.
As to `CN(C)CCNC(=O)c1cccc2ccc(-c3ccc([N+](=O)[O-])cc3)nc12`, the Log K in series [1] came out at 6.28; in series [2], 6.13. For the same compound, 290 nM corresponded to half-maximal inhibition in series [3] (IC50). For the same compound, the figures for the ILS in [7] and in [5] were 85 and 58, respectively.
`COc1cccc(-c2ccc3cccc(C(=O)NCCN(C)C)c3n2)c1`: the Log K in series [1] is 6.3; in [2] it was 6.41. The IC50 in series [3] was found to be 860 nM. This compound also returned an ILS in [19] of 46.
For `CN(C)CCCCCNC(=O)c1cccc2ccc(-c3ccccc3)nc12`, the Log K in [1] was determined as 5.9; in [2], 5.73. The IC50 in series [3] amounted to 1300 nM. Also, the ILS result in series [4] and in [14] was “inactive” in each case.
As for `CN(C)CCNC(=O)c1cccc2ccc(-c3ccc(C(F)(F)F)cc3)nc12`, the Log K in [1] was 6.64; in [2], 6.72. In addition, the half-inhibitory concentration (IC50) in series [3] amounted to 2100 nM. For the same compound, the ILS result in series [4] and in [20] was “inactive” each time.
`CN(C)CCNC(=O)c1cccc2ccc(-c3ccccc3)nc12`: the Log K amounted to 5.98 in series [1] and 5.92 in series [2]. Also, the ILS at 100 mg/kg/day in series [8] (Mus musculus, Lewis lung carcinoma) stood at 70%; in [5] it was 91%.
Take `CN(C)CCCCNC(=O)c1cccc2ccc(-c3ccccc3)nc12`: the Log K was 6.19 in [1] and 5.89 in series [2]. Further, the IC50 in [3] was 680 nM. Further, the ILS in [9] stood at 93.
Turning to `CN(C)CCNC(=O)c1cccc2ccc(-c3ccc(-c4ccccc4)cc3)nc12`, the Log K is 6.88 in [1] and 6.96 in series [2]. For the same compound, the IC50 in series [3] is 1290 nM. In [18], the ILS result is “inactive”.
For `CN(C)CCNC(=O)c1cccc2ccc(-c3ccc(S(C)(=O)=O)cc3)nc12`, in [1], the Log K was 5.68. It took 5800 nM to reach half-maximal inhibition in [3] (IC50). Also, the ILS entry in series [4] is “inactive”. This compound returned an ILS in [9] of 29.
Take `CN(C)CCNC(=O)c1cccc2ccc(-c3ccc(I)cc3)nc12`: the Log K worked out at 6.8 in series [1] and 6.87 in series [2]. Moreover, the IC50 in series [3] is 400 nM. For the same compound, the ILS result in [4] was “inactive”. In series [9], this compound had an ILS of 48.
Consider `Br.Br.CN(C)CCNC(=O)c1cccc2ccc(-c3ccc(O)cc3)nc12`, for which the values for the Log K in series [1] and in series [2] were 6.3 and 6.48, respectively. Further, half-maximal inhibition in [3] (IC50) required 1280 nM. For the same compound, the ILS entry in series [4] was “inactive”. Moreover, the ILS in [5] worked out at 22.
